ChEMBL document CHEMBL1137658, “Effect of caspofungin on metabolite profiles of Aspergillus species determined by nuclear magnetic resonance spectroscopy” (2007)
≈ marks a conversion by molar mass, not a printed value.

Assays:
Aspergillus terreus [1] = experiment: Antifungal activity against Aspergillus terreus isolate 04-188-2548 after 48 hrs by broth microdilution method; type: functional; settings: isolate 04-188-2548, 48 h
Aspergillus fumigatus [2] = experiment: microbe, parasite or virus in culture; settings: isolate 06-067-1639, 48 h
Aspergillus flavus [3] = experiment: Increase in metabolite production in Aspergillus flavus isolate 05-314-1100 assessed as lowest drug concentration required to increase >50% fumarate production after 48 hrs in presence of 2 % glucose by NMR spectroscopy; type: functional
In short: (§1)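 Cultures grown in RPMI 1640-2% glucose-MOPS with drug series, 48 h. Culture media analysed by 600-MHz ¹H NMR. MEP taken from stack plots and peak integrals of resolved resonances, as lowest drug concentration suppressing nutrient use or metabolite production by ≥50%. Alternative MEP: lowest concentration raising fumarate >50%.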

Aspergillus fumigatus [4] = experiment: microbe, parasite or virus in culture; settings: ATCC 204305, 48 h
Aspergillus nidulans [5] = experiment: Antifungal activity against Aspergillus nidulans isolate 05-326-1785 after 72 hrs by broth microdilution method; type: functional; settings: isolate 05-326-1785, 72 h
In short: (§2)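 Modified CLSI M38-A broth microdilution in RPMI 1640 with l-glutamine, 2% glucose (not 0.2%), MOPS pH 7. Serial drug dilutions 0.03125 to 16 μg/ml in microtiter plates stored at −70°C up to 3 weeks. Run in duplicate. MIC = lowest concentration completely inhibiting visible growth.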

Aspergillus niger [6] = experiment: Inhibition of metabolite production in Aspergillus niger isolate 05-290-2479 assessed as lowest drug concentration required to inhibit 50% citrate production after 48 hrs in presence of 2 % glucose by NMR spectroscopy; type: functional; in short: as §1
Aspergillus fumigatus [7] = experiment: Inhibition of metabolite production in Aspergillus fumigatus ATCC 204305 assessed as lowest drug concentration required to inhibit 50% fungal metabolite production after 72 hrs in presence of 2 % glucose by NMR spectroscopy; type: functional
In short: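 Caspofungin dilutions with A. fumigatus ATCC 204305 in RPMI 1640-2% glucose-MOPS, incubated 72 h. ¹H NMR of medium. MEP = lowest concentration giving ≥50% fall in malate, glycine betaine or fumarate peak areas.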

Aspergillus flavus [8] = experiment: Inhibition of metabolite production in isolate Aspergillus flavus 05-314-1100 assessed as lowest drug concentration required to inhibit 50% fumarate, malate production after 48 hrs in presence of 2 % glucose by NMR spectroscopy; type: functional, isolate  05-314-1100; in short: as §1
Aspergillus fumigatus [9] = experiment: Inhibition of metabolite production in Aspergillus fumigatus isolate 06-067-1639 assessed as lowest drug concentration required to inhibit 50% glycine betaine, fumarate, malate production after 48 hrs in presence of 2 % glucose by NMR spectroscopy; type: functional; in short: as §1
Aspergillus flavus [10] = experiment: Inhibition of metabolite production in Aspergillus flavus ATCC 204304 assessed as lowest drug concentration required to inhibit 50% fumarate, malate production after 48 hrs in presence of 2 % glucose by NMR spectroscopy; type: functional; in short: as §1
Aspergillus niger [11] = experiment: Inhibition of metabolite production in Aspergillus niger isolate 05-112-3701 assessed as lowest drug concentration required to inhibit 50% citrate production after 48 hrs in presence of 2 % glucose by NMR spectroscopy; type: functional; in short: as §1
Aspergillus terreus [12] = experiment: Inhibition of metabolite production in Aspergillus terreus isolate 06-059-2428 assessed as lowest drug concentration required to inhibit 50% ethanol production after 48 hrs in presence of 2 % glucose by NMR spectroscopy; type: functional; in short: as §1
Aspergillus nidulans [13] = experiment: Inhibition of metabolite production in Aspergillus nidulans isolate 05-326-1785 assessed as lowest drug concentration required to inhibit 50% fumarate production after 72 hrs in presence of 2 % glucose by NMR spectroscopy; type: functional
In short: (§3)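 A. nidulans grows slowly, so spectra were recorded after 72 h incubation in RPMI 1640-2% glucose-MOPS with drug dilutions. 600-MHz ¹H NMR of culture medium. Fumarate peak integrals plotted against drug concentration. MEP = lowest concentration with ≥50% fall in fumarate.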

Aspergillus niger [14] = experiment: Antifungal activity against Aspergillus niger isolate 05-290-2479 after 48 hrs by broth microdilution method; type: functional; settings: isolate 05-290-2479, 48 h; in short: as §2
Aspergillus nidulans [15] = experiment: Antifungal activity against Aspergillus nidulans isolate 00-202661 after 72 hrs by broth microdilution method; type: functional; settings: isolate 00-202661, 72 h; in short: as §2
Aspergillus fumigatus [16] = experiment: Inhibition of metabolite production in Aspergillus fumigatus ATCC 204305 assessed as lowest drug concentration required to inhibit 50% glycine betain, fumarate, malate production after 48 hrs in presence of 2 % glucose by NMR spectroscopy; type: functional; in short: as §1
Aspergillus flavus [17] = experiment: Antifungal activity against Aspergillus flavus ATCC 204304 after 48 hrs by broth microdilution method; type: functional; settings: ATCC 204304, 48 h; in short: as §2
Aspergillus fumigatus [18] = experiment: microbe, parasite or virus in culture; settings: ATCC 204305, 72 h
Aspergillus terreus [19] = experiment: Antifungal activity against Aspergillus terreus isolate 06-059-2428 after 48 hrs by broth microdilution method; type: functional; settings: isolate 06-059-2428, 48 h; in short: as §2
Aspergillus terreus [20] = experiment: Inhibition of metabolite production in Aspergillus terreus isolate 04-188-2548 assessed as lowest drug concentration required to inhibit 50% ethanol, fumarate, malate production after 48 hrs in presence of 2 % glucose by NMR spectroscopy; type: functional; in short: as §1
Aspergillus nidulans [21] = experiment: Inhibition of metabolite production in Aspergillus nidulans isolate 00-202661 assessed as lowest drug concentration required to inhibit 50% fumarate production after 72 hrs in presence of 2 % glucose by NMR spectroscopy; type: functional; in short: as §3
Aspergillus niger [22] = experiment: Antifungal activity against Aspergillus niger isolate 05-112-3701 after 48 hrs by broth microdilution method; type: functional; settings: isolate 05-112-3701, 48 h
In short: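 CLSI M38-A broth microdilution, modified to use RPMI 1640 with 2% glucose (instead of 0.2%), 0.3 g/liter l-glutamine and 0.165 M MOPS at pH 7. Drug twofold dilutions 0.03125–16 μg/ml. Run in duplicate. MIC is the lowest concentration with no visible growth. For the lipopeptide, MEC is read at 48 h as the lowest concentration giving aberrant hyphae under an inverted microscope.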

Aspergillus flavus [23] = experiment: Antifungal activity against Aspergillus flavus isolate 05-314-1100 after 48 hrs by broth microdilution method; type: functional; settings: isolate 05-314-1100, 48 h

**Q.** `C[C@@H]1[C@H](O)[C@@H](C)/C=C/C=C/C=C/C=C/C=C/C=C/C=C/[C@H](O[C@@H]2O[C@H](C)[C@@H](O)[C@H](N)[C@@H]2O)C[C@@H]2O[C@](O)(C[C@@H](O)C[C@@H](O)[C@H](O)CC[C@@H](O)C[C@@H](O)CC(=O)O[C@H]1C)C[C@H](O)[C@H]2C(=O)O` [AMPHOTERICIN B] was tested. Which MIC (Aspergillus terreus [1]) did it give?
**A.** 2 µg/mL (≈ 2.16 µM)

**Q.** And the MIC (Aspergillus fumigatus [2])?
**A.** 1 µg/mL (≈ 1.08 µM)

**Q.** What about the Activity (Aspergillus flavus [3]) of the same compound?
**A.** 0.06 µg/mL

**Q.** What about the MIC (Aspergillus fumigatus [4]) of the same compound?
**A.** 1 µg/mL (≈ 1.08 µM)

**Q.** And the MIC (Aspergillus nidulans [5])?
**A.** 0.5 µg/mL (≈ 0.541 µM)

**Q.** What about the Activity (Aspergillus niger [6]) of the same compound?
**A.** 0.125 µg/mL

**Q.** And the Activity (Aspergillus fumigatus [7])?
**A.** 1 µg/mL

**Q.** And the Activity (Aspergillus flavus [8])?
**A.** 2 µg/mL

**Q.** What about the Activity (Aspergillus fumigatus [9]) of the same compound?
**A.** 0.5 µg/mL

**Q.** What about the Activity (Aspergillus flavus [10]) of the same compound?
**A.** 2 µg/mL

**Q.** And the Activity (Aspergillus niger [11])?
**A.** 0.25 µg/mL

**Q.** What about the Activity (Aspergillus terreus [12]) of the same compound?
**A.** 0.06 µg/mL

**Q.** And the Activity (Aspergillus nidulans [13])?
**A.** 0.5 µg/mL

**Q.** What about the MIC (Aspergillus niger [14]) of the same compound?
**A.** 0.25 µg/mL (≈ 0.271 µM)

**Q.** What about the MIC (Aspergillus nidulans [15]) of the same compound?
**A.** 1 µg/mL (≈ 1.08 µM)

**Q.** And the Activity (Aspergillus fumigatus [16])?
**A.** 0.25 µg/mL

**Q.** What about the MIC (Aspergillus flavus [17]) of the same compound?
**A.** 8 µg/mL (≈ 8.66 µM)

**Q.** What about the MIC (Aspergillus fumigatus [18]) of the same compound?
**A.** 1 µg/mL (≈ 1.08 µM)

**Q.** What about the MIC (Aspergillus terreus [19]) of the same compound?
**A.** 1 µg/mL (≈ 1.08 µM)

**Q.** What about the Activity (Aspergillus terreus [20]) of the same compound?
**A.** 2 µg/mL

**Q.** And the Activity (Aspergillus nidulans [21])?
**A.** 0.25 µg/mL

**Q.** And the MIC (Aspergillus niger [22])?
**A.** 0.5 µg/mL (≈ 0.541 µM)

**Q.** And the MIC (Aspergillus flavus [23])?
**A.** 4 µg/mL (≈ 4.33 µM)
